Compounds with a hit are over-represented: about 3.8% of the library has one in this group of screens.
MC4R barr agon = human MC4R agonism via beta-arrestin; hit rate 0.98% among 360,000; activation, % at 8.9 µM; U2OS MC4R beta-arrestin complementation, luminescence; percent of melanotan II response, DMSO zero;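 active means activation above a per-plate cutoff, the mean activation of sample wells on that plate plus 3 SD, cut at about 8% in these data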
MC4R antagonist = blocks human MC4R cAMP signaling | hit rate 0.48% among 360,000 | MC4R-expressing cells, MTII-stimulated cAMP, LANCE TR-FRET | inhibition, % at 6.5 µM;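 active means inhibition above its plate's cutoff, the mean of tested wells on that plate plus 3 SD, cut at about 29% in these data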;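 further: 0% = Melanotan II alone and 100% = Melanotan II plus saturating MCL0020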
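Material – human MC4R-expressing U2OS cells · Repeats – no replicates · Detection – TR-FRET with Eu-cAMP and labeled anti-cAMP, 671 nm · Times – compound 30 min, challenge 1 h, detection 1 h · Compound – single nominal compound dose of 6.5 µM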
TMEM16A inh = mouse TMEM16A channel inhibition, primary screen; HEK293 TMEM16A/YFP iodide influx fluorescence, ionomycin; Q8BHY3; normalized B-score (activity score, 25-100; higher = stronger inhibition) at 10 µM; hit rate 1.2% among 310,000; AID 588511;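 active means ratio plate-corrected score three or more library SD toward inhibition, starting fluorescence score within five deviations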;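 further: score derived from kinetic fluorescence span divided by baseline fluorescence per well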
Target sequence (Q8BHY3 whole entry, looked up): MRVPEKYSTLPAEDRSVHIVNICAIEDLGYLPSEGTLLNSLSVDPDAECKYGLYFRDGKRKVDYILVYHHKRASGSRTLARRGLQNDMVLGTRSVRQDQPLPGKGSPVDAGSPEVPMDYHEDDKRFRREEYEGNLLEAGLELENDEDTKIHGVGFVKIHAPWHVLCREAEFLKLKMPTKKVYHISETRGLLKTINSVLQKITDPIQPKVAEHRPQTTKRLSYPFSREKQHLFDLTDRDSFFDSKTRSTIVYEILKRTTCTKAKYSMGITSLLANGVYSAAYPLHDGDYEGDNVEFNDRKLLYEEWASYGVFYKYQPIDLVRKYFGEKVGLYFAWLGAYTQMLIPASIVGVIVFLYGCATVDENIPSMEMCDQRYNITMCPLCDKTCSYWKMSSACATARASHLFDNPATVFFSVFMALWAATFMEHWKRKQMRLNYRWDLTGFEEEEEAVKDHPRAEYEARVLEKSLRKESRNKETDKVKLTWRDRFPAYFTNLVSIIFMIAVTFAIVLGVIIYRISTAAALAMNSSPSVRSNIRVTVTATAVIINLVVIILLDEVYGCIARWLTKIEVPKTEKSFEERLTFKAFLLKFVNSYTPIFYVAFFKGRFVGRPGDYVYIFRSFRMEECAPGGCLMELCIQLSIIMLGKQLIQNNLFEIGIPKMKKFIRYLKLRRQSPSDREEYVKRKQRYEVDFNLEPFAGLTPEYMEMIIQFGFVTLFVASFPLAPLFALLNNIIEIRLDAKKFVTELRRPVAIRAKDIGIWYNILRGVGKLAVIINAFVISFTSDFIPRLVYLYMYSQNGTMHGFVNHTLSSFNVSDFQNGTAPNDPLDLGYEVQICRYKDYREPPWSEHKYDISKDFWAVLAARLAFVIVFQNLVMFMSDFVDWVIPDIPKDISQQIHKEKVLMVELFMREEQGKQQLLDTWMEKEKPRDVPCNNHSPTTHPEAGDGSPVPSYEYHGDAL
CSC inhib = cancer stem cell inhibition. AID 2717. cancer stem cell-like cells viability, luminescence. inhibition, % at 7.5 µM. hit rate 1.1% among 300,000; in the data active means inhibition above about 75%; inconclusive means no clear call, values can overlap the other calls; tested in HMLE shEcad cells
TMEM16A act = activates or potentiates the mouse TMEM16A chloride channel; HEK293 TMEM16A/YFP-H148Q/I152L, iodide quench fluorescence; hits give low values; AID 623877; hit rate 0.3% among 340,000; B-score at 10 µM; Q8BHY3;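 active means fluorescence-ratio B-score plate-corrected deviation score at least 3 library SD below zero, with starting fluorescence score within 5 deviations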;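 further: channel opened by trigger with iodide after compound preincubation; score built on the fluorescence ratio of max minus min over baseline; more negative score means more quench and so TMEM16A activation or potentiation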
Beta apoptosis = blocks beta cell apoptosis; protection from apoptosis, % (concentration not given with the values); AID 435005; hit rate 0.8% among 300,000; INS-1E cytokine-induced death, ATP luminescence, 48 h; percent of positive-control rescue, neutral wells zero;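 active means Every replicate reaches about 75%, or at least half do and their mean reaches it too, limit read from the data; inconclusive means At least half of replicates reach the limit but their mean does not; inactive means Under half of replicates reach the limit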;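 further: 0% = cytokine-treated negative control wells and 100% = positive control rescue; higher means more ATP so stronger rescue from cytokine killing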
Starred values were filed as active, the others as inactive; i = inactive; ? = inconclusive; . = not tested or not shown.

SMILES | MC4R barr agon | MC4R antagonist | TMEM16A inh | CSC inhib | TMEM16A act | Beta apoptosis
CCCCCCn1c(O)c(C=NC2CCCCC2N)c(=O)[nH]c1=O (centres undefined) | . | . | i | 83* | . | -5
C[C@]12CC[C@H]3C(CCC4(O)CC(O)CC[C@]34C=O)C1=CC[C@H]2c1ccc(=O)oc1 (some centres undefined) | 21* | 4 | i | 78* | i | -6
O=C(O)C1C2CC3CC(C2)CC1(n1ncc(N2CCC4(CC2)OCCO4)c(Cl)c1=O)C3 (centres undefined) | -1 | 1 | i | -3 | i | -7
O=C1NC(=O)C2C1C1(Cl)C(Cl)=C(Cl)C2(Cl)C1(Cl)Cl (centres undefined) | 0 | 10 | . | . | i | .
O=C1NC(=O)N(c2ccccc2)C(=O)/C1=C/C=C/c1ccco1 | -1 | 10 | i | 88* | i | -3
CN1C(=O)NC(=O)/C(=C\C=C\c2ccccc2[N+](=O)[O-])C1=O | . | . | 25* | 5 | . | -12
O=c1c2ccccc2nc(Cc2ccccc2)n1-c1ccc(O)cc1 | 2 | -4 | i | 2 | i | .
CC1(C)CSC(=NCc2ccccc2)N1 | -1 | 2 | i | 7 | -6.4* | -6
O=C(/C=C/c1ccc2c(c1)OCO2)c1c(O)n(CCC2=CCCCC2)c(=O)[nH]c1=O | 1 | 1 | i | 84* | i | 1
Cc1cc(OCC(=O)N[C@H](C(=O)O)c2ccccc2)c2c3c(c(=O)oc2c1)CCC3 | 1 | -3 | i | -11 | -16* | -3
Cn1cc(C(=O)Cc2ccccc2)c2ccccc21 | -2 | 9 | i | 0 | i | -4
Cc1ccc(-c2cc(-c3ccccc3)cc(-c3ccccc3)[n+]2-c2ccc(C(=O)O)cc2)cc1 | 0 | 1 | i | 1 | i | -8
COC(=O)C1=C(c2ccc3ccccc3c2)C[C@@H]2CC[C@H]1N2C(=O)NC1CC1 | -1 | -1 | . | -7 | i | 1
CCCCn1c(=O)c(C(=O)Nc2ncccc2C)c(O)c2ccccc21 | 0 | 2 | i | 8 | i | -9
CC1C(C)N1CC(O)Cn1ccnc1[N+](=O)[O-] (centres undefined) | -1 | -3 | i | -6 | i | 0
CCC(=O)Nc1ccccc1 | -1 | 9 | i | -10 | i | .
COc1ccc(CCNC(C)CCc2ccc(OC)cc2)cc1 (centres undefined) | 0 | 4 | i | -10 | i | -7
COC(=O)C1C2c3ccccc3C(c3ccccc32)C1C(=O)OC (centres undefined) | -1 | 8 | i | -5 | -8.8* | -8
CC(C)(C)c1ccc(CSc2cnn(C(C)(C)C)c(=O)c2Cl)cc1 | 1 | 15 | i | 33 | i | 110*
C=C(C)[C@H]1CN[C@H](C(=O)O)[C@H]1CC(=O)O | 1 | -2 | i | -4 | i | 6
COC(=O)C(O)(c1ccc(N(C)C(=O)c2cccs2)cc1)C(F)(F)F (centres undefined) | -2 | 8 | i | 16 | i | .
Cc1cc(OCC(=O)N[C@@H](Cc2ccccc2)C(=O)O)c2c3c(c(=O)oc2c1)CCC3 | 0 | 4 | i | 1 | i | 4
CCCCOc1ccc(CN2CCN(CCO)CC2)cc1 | -1 | 1 | i | 30 | i | -7
C[C@H]1CCC/C=C/C2C[C@H](O)CC2[C@H](O)/C=C/C(=O)O1 (some centres undefined) | 0 | 11 | i | 113* | i | 99*
Nc1ccccc1-[n+]1c(-c2ccccc2)cc(-c2ccccc2)cc1-c1ccccc1 | 2 | 18 | i | 7 | -9* | 39
SMILES | MC4R barr agon | MC4R antagonist | TMEM16A inh | CSC inhib | TMEM16A act | Beta apoptosis
N#CC(C#N)=C(C#N)c1ccc(Nc2ccccc2)cc1 | -2 | -1 | i | 93* | i | .
CCOC(=O)C(O)(c1ccc(NC(=O)c2ccc(Cl)c(Cl)c2)cc1)C(F)(F)F (centres undefined) | 2 | 1 | i | 26 | i | 6
COc1cccc(-c2sc3ccccc3c2-c2ccc(OCCN3CCOCC3)cc2)c1 | -1 | 12 | . | 104* | i | -10
Oc1c(Br)c(Br)c(Br)c(Br)c1Br | 2 | 5 | . | 101* | i | -1
O=C1NC(=O)N(CCc2ccc(F)cc2)C(=O)/C1=C\C=C\c1ccccc1 | -3 | -2 | . | . | i | .
O=C1NC(=O)C(=Cc2ccc(-c3ccc(S(=O)(=O)N4CCOCC4)cc3)o2)C(=O)N1 | -2 | 36* | i | 18 | i | -5
O=[N+]([O-])c1ccc(Cl)c([N+](=O)[O-])c1 | 1 | 27 | i | 102* | i | 14
CCC(C)/C=C(C)/C=C/C1=CC2=C(Cl)C(=O)C(C)(OC(C)=O)C(=O)C2=CO1 (centres undefined) | -1 | 18 | 100* | -9 | i | .
COc1ccc(CNC(C)Cc2cccs2)cc1 (centres undefined) | -3 | -2 | i | -18 | -27* | -9
N[C@@H]1CCCC[C@H]1N.O=C(O)C(=O)O.[Pt] | . | . | i | 12 | . | 87*
CN1/C(=C\C=C\C2=[N+](C)c3ccc4ccccc4c3C2(C)C)C(C)(C)c2ccccc21 | . | . | i | 115* | . | 100*
O=c1[nH]c2ccccc2n1C1CCN(CCCC(c2ccc(F)cc2)c2ccc(F)cc2)CC1 | 2 | -2 | i | 98* | i | -3
CC(C)OC(=O)C1C2c3ccccc3C(c3ccccc32)C1C(=O)O (centres undefined) | 0 | -3 | i | 1 | i | 2
C[C@]12CCC3[C@@H](CCC4=CC(=O)CC[C@@]43C=O)C1CCC2=O (some centres undefined) | 0 | -9 | i | 47 | i | 3
COc1cc(CN2CCN(c3cc(C)ccc3C)CC2)ccc1O | 0 | 1 | i | -5 | i | 108*
CCn1c(C)c(C(=O)Nc2ccc(OC)cc2)c2cc(OC)ccc21 | 0 | 10 | i | 6 | i | 4
[O-]c1ccccc1-[n+]1c(-c2ccccc2)cc(-c2ccccc2)cc1-c1ccccc1 | -1 | 17 | 100* | 38 | i | 95*
COc1cccc(C2(C#N)CCN(C)CC2)c1 | -2 | 4 | i | -2 | i | -4
CN(C)C(=O)O/N=C(\N)COc1ccc(C(C)(C)C)cc1 | 1 | 12 | i | -1 | i | 7
Cc1cc(N2CCNCC2)nc2ccccc12 | 0 | -4 | i | -12 | i | -11
CCOC(=O)C(=CNc1ccc(C(O)(C(=O)OCC)C(F)(F)F)cc1C)C(=O)OCC (centres undefined) | 5 | 10 | i | 11 | i | 97*
COc1cc2c(cc1OC)C1[C@H]3C(=CC[C@H]1OC2O)CCN3C (some centres undefined) | 1 | 10 | . | 11 | i | 0

Screening data from PubChem BioAssay.
